Data reported in publication PMC11492202 (RSC Advances, 2024).

What was measured:
α-amylase = experiment: In vitro α-amylase inhibition assay; format: biochemical; conditions: read-out: α-Amylase inhibition IC50 ± SEM; starch substrate, pH 6.9
Escherichia coli = experiment: Antibacterial disc diffusion assay; format: cell-based; conditions: 37 °C, 24 hours
Outline: (§1)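 Organisms grown overnight in nutrient broth, adjusted to 0.5 McFarland turbidity and spread evenly on Mueller-Hinton agar with sterile cotton brushes. Sterile 4 mm paper discs were impregnated with test compound and placed on the inoculated plates. Rifampin served as the positive control and DMSO as the negative control. Plates were incubated at 37 °C for 24 h, and inhibition zones were measured in mm.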

Bacillus subtilis = experiment: Antibacterial disc diffusion assay; format: cell-based; conditions: 37 °C, 24 hours
Outline: as §1

Proteinase K = Proteinase K (Parengyodontium album, UniProt P06873); experiment: In vitro proteinase K inhibition assay; format: biochemical, Tritirachium album Limber
Chain of Proteinase K (P06873 106-384): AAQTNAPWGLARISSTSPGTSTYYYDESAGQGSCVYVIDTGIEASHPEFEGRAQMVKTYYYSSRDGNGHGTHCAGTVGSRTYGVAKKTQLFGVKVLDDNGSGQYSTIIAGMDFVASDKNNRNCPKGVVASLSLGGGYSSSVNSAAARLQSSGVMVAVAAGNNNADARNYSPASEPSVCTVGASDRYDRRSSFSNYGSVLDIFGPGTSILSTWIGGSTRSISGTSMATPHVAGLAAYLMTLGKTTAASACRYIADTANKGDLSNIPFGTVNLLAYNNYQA

Row | Structure (SMILES) | IC50 (α-amylase) [nM] | Antibacterial zone of inhibition (Escherichia coli) [mm] | Antibacterial zone of inhibition (Bacillus subtilis) [mm] | IC50 (Proteinase K) [nM]
1 | O=C(NC(=S)Nc1nc(-c2ccccc2)cc(-c2ccc(Br)cc2)n1)c1ccccc1 [6a, N-((4-(4-Bromophenyl)-6-phenylpyrimidin-2-yl)carbamothioyl) benzamide] | 1676 ± 14 | 7 | 8 | –
2 | COc1ccc(C(=O)NC(=S)Nc2nc(-c3ccccc3)cc(-c3ccc(Cl)cc3)n2)cc1OC [6b, N-((4-(4-Chlorophenyl)-6-phenylpyrimidin-2-yl)carbamothioyl)-3,4-dimethoxybenzamide] | 1612 ± 4 | 6 | 9 | 1810 ± 86
3 | Cc1ccc(-c2cc(-c3ccccc3)nc(NC(=S)NC(=O)c3ccccc3)n2)cc1 [6c, N-((4-Phenyl-6-(p-tolyl)pyrimidin-2-yl)carbamothioyl)benzamide] | 1550 ± 24 | 7 | 8 | 1830 ± 62
4 | Cc1ccc(-c2cc(-c3ccc(F)cc3)nc(NC(=S)NC(=O)c3ccccc3)n2)cc1 [6d, N-((4-(4-Fluorophenyl)-6-(p-tolyl)pyrimidin-2-yl)carbamothioyl)benzamide] | 1550 ± 23 | 8 | 9 | –
5 | O=C(NC(=S)Nc1nc(-c2ccccc2)cc(-c2ccc(F)cc2)n1)c1ccccc1 [6e, N-((4-(4-Fluorophenyl)-6-phenylpyrimidin-2-yl)carbamothioyl)benzamide] | 1662 ± 10 | 6 | 7 | –
6 | Cc1ccccc1C(=O)NC(=S)Nc1nc(-c2ccccc2)cc(-c2ccc(Cl)cc2)n1 [6f, N-((4-(4-Chlorophenyl)-6-phenylpyrimidin-2-yl)carbamothioyl)-2 methylbenzamide] | 1664 ± 10 | 7 | 6 | 1790 ± 80
7 | O=C(NC(=S)Nc1nc(-c2ccccc2)cc(-c2ccc(Cl)cc2)n1)c1cccc2ccccc12 [6h, N-((4-(4-Chlorophenyl)-6-phenylpyrimidin-2-yl)carbamothioyl)-1-naphthamide] | 1601 ± 8 | 6 | 8 | –
8 | O=C(NC(=S)Nc1nc(-c2ccccc2)cc(-c2ccc(Cl)cc2)n1)C1CCCCC1 [6i, N-((4-(4-Chlorophenyl)-6-phenylpyrimidin-2-yl)carbamothioyl) cyclohexane carboxamide] | 1520 ± 34 | 7 | 11 | –
9 | Cc1ccc(C(=O)NC(=S)Nc2nc(-c3ccccc3)cc(-c3ccc(Cl)cc3)n2)cc1 [6j, N-((4-(4-Chlorophenyl)-6-phenylpyrimidin-2-yl)carbamothioyl)-4-methylbenzamide] | 1480 ± 51 | 6 | 7 | –
10 | CO[C@H]1/C=C/O[C@@]2(C)Oc3c(C)c(O)c4c(O)c(c(/C=N/N5CCN(C)CC5)c(O)c4c3C2=O)NC(=O)/C(C)=C\C=C\[C@H](C)[C@H](O)[C@@H](C)[C@@H](O)[C@@H](C)[C@H](OC(C)=O)[C@@H]1C [Rifampin, reference compound] | – | 17 | 26 | –
